Source: article PMC7024737 (British Journal of Pharmacology, 2020)
Several values for one entry are separate records, joined by “and”; a condition that tells them apart may be missing. Identical values can stand only once. Like-named read-outs stand apart in the source and are kept apart here. One block for each compound: values may come before it.

Assays:
[1] = test system: platelets in human whole blood; assay: Thrombus formation under flow conditions, collagen-coated flow chamber; format: cell-based; settings: shear rate 1,500 s^−1, concentration-dependent, n = 5
Procedure, shortened: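 Flow chambers were coated with 100 μg·ml−1 equine type I collagen for 60 min at room temperature, washed with PBS and blocked with 1% BSA for 60 min. Whole blood loaded with 5 μM calcein‑green AM was incubated with test compound for 30 min. It was perfused at 1,500 s−1 for 5 min, imaged by confocal microscopy, and reported as % coverage area, n = 5.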

[2] = test system: human purified vWF; assay: Platelet adhesion to vWF-coated flow chamber under high shear stress; format: cell-based; settings: flow chamber coated with 50 μg·ml^−1 vWF
[3] = test system: human platelets (PRP); assay: Agonist-induced platelet aggregation in human PRP; format: cell-based; settings: for IC50: Homo sapiens, Platelet
Procedure, shortened: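 Human blood was anticoagulated with 3.2% citrate (1:9) and spun at 150 g for 15 min to give PRP, adjusted to 3 × 10^8 platelets/ml with PPP. PRP was incubated with test compound for 30 min at 37°C, then stimulated for 6 min with thrombin (0.6–0.8 U·ml−1), collagen (2–4 μg·ml−1), ADP (5–10 μM) or ristocetin (1.0–1.25 mg·ml−1). Aggregation was read by light transmission, with PPP as 100%.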

[4] = test system: SD rats; assay: Transection tail bleeding time; format: in vivo, rat
Procedure, shortened: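 Male SD rats were dosed orally with test compound, either once or twice daily for 2 weeks; clopidogrel 8 mg·kg−1 was given on the same regimens. One hour after dosing, under urethane (1.25 g·kg−1 i.p.), tails were transected 3 mm from the tip and blotted every 30 s until bleeding stopped, with a 30 min cut‑off. n = 6 (single) or 5 (multiple) per group.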

[5] = test system: platelets; assay: 5-HT release under high shear stress; format: cell-based, human
Procedure, shortened: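 Platelets were treated with a range of test compound concentrations for 30 min and exposed to high shear stress. Supernatants were collected by centrifugation at 12,000 g for 5 min at 4°C, and 5‑HT was measured by ELISA. Samples were run in duplicate, n = 5 per group. Values are expressed relative to matched vehicle and normalised to unsheared samples.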

[6] = test system: washed platelets; assay: Intracellular calcium level under high shear stress; format: cell-based, human; settings: washed platelets, 10,800 s^−1, concentration-dependent
[7] = test system: carotid artery thrombosis in SD rats; assay: FeCl3-induced arterial thrombosis model; format: in vivo, rat
[8] = Pharmacokinetic experiments in rats; format: in vivo; settings: Sprague-Dawley, rat, plasma; for Tmax: SD rats, p.o. 25 mg·kg^−1
[9] = test system: rat platelets (PRP); assay: SIPA in rat PRP in vitro; format: cell-based; settings: n = 8
[10] = test system: washed platelets; assay: Fibrinogen binding under high shear stress; format: cell-based, human
Procedure, shortened: (§1)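 Human washed platelets (acid–citrate–dextrose with 1 μM PGE1, washed in Tyrode's pH 7.4, 3 × 10^8/ml, 2 mM CaCl2) were incubated with a range of test compound concentrations, then sheared at 10,800 s−1 for 10 min in a cone-plate viscometer. Cells were labelled with anti-CD42b-PE plus anti-CD62P-FITC, PAC-1-FITC or Alexa Fluor 488-fibrinogen for 20 min in the dark and read by flow cytometry (10,000 events). Values are relative to vehicle and normalised to unsheared samples, mean ± SEM. n = 6 for P-selectin and PAC-1, n = 5 for fibrinogen.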

[11] = test system: washed platelets; assay: P-selectin expression under high shear stress; format: cell-based, human
Procedure, shortened: as §1

[12] = test system: platelets; assay: Platelet cytotoxicity, LDH leakage; format: cell-based, human; settings: concentrations up to 1,000 μM
Procedure, shortened: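 Platelets were incubated with test compound and centrifuged. Supernatant was added to Tris‑EDTA NADH buffer (56 mM Tris, 5.6 mM EDTA, 0.17 mM β‑NADH, pH 7.4) and preincubated for 10 min at 37°C, then 14‑mM pyruvate solution was added. LDH was read as the fall in A339, expressed as % of total activity in a 0.3% Triton X‑100 lysate. Samples were run in duplicate, with five repeats.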

[13] = Ex vivo prothrombin time and activated partial thromboplastin time; settings: rats, therapeutic dose range p.o., 1 hr
[14] = test system: rat platelets (PRP); assay: Ex vivo determination of SIPA inhibition after oral dosing; format: in vivo; settings: rats, 5, 10 and 25 mg·kg^−1 p.o., 1 hr
Procedure, shortened: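 Male SD rats (280–320 g) were gavaged with test compound in 5% DMSO/10% Tween 80 in water at 5 ml·kg−1. After 1 hr, aortic blood was drawn under urethane (1.25 g·kg−1 i.p.) into 3.8% citrate (1:9), and PRP was prepared. PRP was sheared at 10,800 s−1 in a cone‑plate viscometer, fixed with glutaraldehyde, and aggregation was scored by microscopic single‑cell count. n = 6 rats per group.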

[15] = target: vWF–GP Ib interaction (Homo sapiens, UniProt P04275); assay: vWF binding to platelets under high shear stress; format: cell-based
Procedure, shortened: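 Platelets were treated with test compound, exposed to shear stress, and diluted in Tyrode's buffer. They were stained with anti‑vWF‑FITC and anti‑CD42b‑PE for 20 min in the dark, and 10,000 events were analysed by flow cytometry. For GP IIb/IIIa blockade, platelets were preincubated with 2 mM Arg‑Gly‑Asp. Values are expressed relative to vehicle and normalised to unsheared samples, n = 5.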

[16] = test system: GP IIb/IIIa; assay: GP IIb/IIIa activation under high shear stress; format: cell-based, human
Procedure, shortened: as §1

[17] = test system: human platelets (PRP); assay: Shear stress-induced platelet aggregation; format: cell-based
[18] = test system: washed human platelets; assay: SIPA in washed human platelets; format: cell-based; settings: 30 min incubation, n = 6
Procedure, shortened: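 Human washed platelets (3 × 10^8/ml in Tyrode's pH 7.4, 2 mM CaCl2) were preincubated with test compound for 30 min, and 10 μg·ml−1 vWF was added. They were then sheared in a cone-plate viscometer at 10,800 s−1 for 10 min at 37°C and fixed with 0.5% glutaraldehyde. Aggregation was scored from single-cell counts by light microscopy and […]. n = 6, mean ± SEM.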

vWF–GP Ib interaction, sequence (P04275 764-2813 limits assumed): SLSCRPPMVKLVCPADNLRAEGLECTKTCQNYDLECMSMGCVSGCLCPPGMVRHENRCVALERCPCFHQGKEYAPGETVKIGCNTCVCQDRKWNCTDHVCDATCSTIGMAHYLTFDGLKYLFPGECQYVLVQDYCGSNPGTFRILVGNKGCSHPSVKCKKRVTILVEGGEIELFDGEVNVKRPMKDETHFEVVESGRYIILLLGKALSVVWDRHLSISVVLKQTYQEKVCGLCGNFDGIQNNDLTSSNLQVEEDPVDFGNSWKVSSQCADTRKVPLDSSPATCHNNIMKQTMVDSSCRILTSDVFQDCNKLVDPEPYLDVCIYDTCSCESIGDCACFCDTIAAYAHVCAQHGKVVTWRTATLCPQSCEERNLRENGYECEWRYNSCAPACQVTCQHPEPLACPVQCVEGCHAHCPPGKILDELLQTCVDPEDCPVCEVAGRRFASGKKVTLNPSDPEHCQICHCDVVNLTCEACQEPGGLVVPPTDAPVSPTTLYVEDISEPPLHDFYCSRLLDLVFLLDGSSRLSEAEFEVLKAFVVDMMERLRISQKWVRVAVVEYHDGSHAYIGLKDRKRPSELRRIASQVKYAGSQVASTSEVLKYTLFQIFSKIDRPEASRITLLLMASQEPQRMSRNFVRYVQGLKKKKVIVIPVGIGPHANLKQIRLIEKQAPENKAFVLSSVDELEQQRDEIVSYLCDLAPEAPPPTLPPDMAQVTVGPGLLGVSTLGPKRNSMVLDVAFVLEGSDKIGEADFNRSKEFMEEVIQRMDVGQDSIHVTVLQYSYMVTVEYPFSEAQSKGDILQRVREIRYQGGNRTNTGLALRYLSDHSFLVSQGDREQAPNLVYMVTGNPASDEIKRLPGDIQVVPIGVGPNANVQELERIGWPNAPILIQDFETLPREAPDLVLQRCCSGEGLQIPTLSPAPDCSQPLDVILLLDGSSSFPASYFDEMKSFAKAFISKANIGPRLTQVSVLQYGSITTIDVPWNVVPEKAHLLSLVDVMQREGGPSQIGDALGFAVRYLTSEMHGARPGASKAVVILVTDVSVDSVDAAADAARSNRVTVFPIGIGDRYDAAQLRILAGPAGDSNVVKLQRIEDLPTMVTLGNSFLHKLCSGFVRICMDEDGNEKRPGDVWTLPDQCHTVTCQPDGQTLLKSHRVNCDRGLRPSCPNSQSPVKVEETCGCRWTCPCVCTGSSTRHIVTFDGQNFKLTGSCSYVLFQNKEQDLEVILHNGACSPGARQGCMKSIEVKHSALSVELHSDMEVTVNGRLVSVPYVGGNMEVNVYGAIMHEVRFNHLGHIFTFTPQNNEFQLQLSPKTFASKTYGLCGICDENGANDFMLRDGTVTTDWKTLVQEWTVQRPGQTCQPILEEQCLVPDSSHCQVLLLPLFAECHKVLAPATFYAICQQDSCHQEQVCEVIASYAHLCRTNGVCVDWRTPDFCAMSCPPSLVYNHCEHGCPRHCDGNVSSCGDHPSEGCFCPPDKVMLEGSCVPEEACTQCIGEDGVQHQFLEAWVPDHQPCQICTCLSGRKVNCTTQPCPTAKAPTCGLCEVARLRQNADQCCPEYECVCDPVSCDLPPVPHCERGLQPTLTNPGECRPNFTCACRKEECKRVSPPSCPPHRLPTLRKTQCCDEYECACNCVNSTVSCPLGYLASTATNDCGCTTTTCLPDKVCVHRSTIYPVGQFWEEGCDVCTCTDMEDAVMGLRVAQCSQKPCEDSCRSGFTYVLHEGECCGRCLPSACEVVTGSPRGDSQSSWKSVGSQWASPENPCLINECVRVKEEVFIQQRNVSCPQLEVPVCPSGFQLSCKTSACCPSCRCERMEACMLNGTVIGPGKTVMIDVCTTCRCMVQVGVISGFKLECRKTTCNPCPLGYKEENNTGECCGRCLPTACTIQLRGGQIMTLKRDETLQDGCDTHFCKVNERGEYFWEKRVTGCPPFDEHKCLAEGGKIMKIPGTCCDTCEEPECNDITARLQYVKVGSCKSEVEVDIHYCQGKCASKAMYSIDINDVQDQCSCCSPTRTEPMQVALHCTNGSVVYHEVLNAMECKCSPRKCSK

IC50 ([3]; read-out: IC50 (μM), platelet activator ADP): > 250 µM
IC50 ([3]; read-out: IC50 (μM), platelet activator collagen): > 250 µM
IC50 ([3]; read-out: IC50 (μM), platelet activator thrombin): > 250 µM
Tail bleeding time, single dose ([4]; single oral dose up to 100 mg·kg^−1): did not prolong bleeding time
AUC(0-inf) ([8]; iv, 10 mg/kg): 3.25 µg·h/mL
Vd ([8]; iv, 10 mg/kg): 5.3 ± 1.1 L/kg
clearance ([8]; iv, 10 mg/kg): 3.1 L/h/kg
half-life ([8]; iv, 10 mg/kg): 2.4 ± 0.5 h
bioavailability ([8]; oral, 25 mg·kg^−1): 55.3 ± 16.7%
AUC(0-inf) ([8]; po, 25 mg/kg): 4.49 µg·h/mL
Cmax ([8]; po, 25 mg/kg): 2.37 µg/mL
half-life ([8]; po, 25 mg/kg): 3.6 ± 1.4 h
Tmax ([8]; po, 25 mg/kg, tmax (hr)): 7.2 ± 6 min
Tmax ([8]; po, 25 mg/kg, tmax): ~7 min
concentration at 3 min ([8]; po, 25 mg·kg^−1): 2.29 µg/mL
concentration at 15 min ([8]; po, 25 mg·kg^−1): 1750 ng/mL and 6 µM
concentration at 30 min ([8]; po, 25 mg·kg^−1): 1060 ng/mL and 3.7 µM
concentration at 1 hr ([8]; po, 25 mg·kg^−1): 2.2 µM and 586 ng/mL
concentration at 4 hr ([8]; po, 25 mg·kg^−1): 1.3 µM and 366 ng/mL
concentration at 8 hr ([8]; po, 25 mg·kg^−1): 700 nM and 198 ng/mL
Blood clotting time (prothrombin time and activated partial thromboplastin time) [13]: did not prolong blood clotting time
Binding of vWF to platelets under high shear with GP IIb/IIIa blocked ([15]; GP IIb/IIIa blocked by Arg-Gly-Asp 2 mM): maintained
Binding of vWF to platelets under high shear ([15]; GP IIb/IIIa free, concentration-dependent): markedly blocked
Structure (SMILES): CCc1occc(=O)c1OC(=O)c1ccc(O)c(OC)c1 [SP‐8008, benzoic acid, 4‐hydroxy‐3‐methoxy‐, 2‐ethyl‐4‐oxo‐4H‐pyran‐3‐yl ester]
Size and number of platelet aggregates in collagen-coated flow chamber [1]: significantly reduced
Adhesion of platelets to vWF-coated surfaces [2]: significantly inhibited
Ristocetin-induced platelet aggregation ([3]; human PRP, ristocetin): attenuated
Effect on shear stress-induced 5-HT release (dense granule secretion) [5]: significant reduction
Effect on shear stress-induced intracellular calcium elevation [6]: decreased the elevation of intracellular calcium
Potency against arterial thrombosis after intravenous administration ([7]; intravenous administration, data not shown): strong inhibitory potency
Inhibition of arterial thrombosis compared with clopidogrel (8 mg·kg^−1) ([7]; rats, 25 mg·kg^−1 p.o., single treatment): close to that provided by clopidogrel
Time to occlusion, single treatment ([7]; rats, 10 or 25 mg·kg^−1 p.o., FeCl3): significantly prolong
Antithrombotic effects, multiple treatments ([7]; rats, oral twice daily for 5 days (2 weeks elsewhere in the source)): further confirmed
Effect on SIPA in rat platelets in vitro [9]: significantly inhibited
Effect on shear stress-induced fibrinogen binding [10]: significantly blocked
Effect on shear stress-induced P-selectin expression (α-granule secretion) [11]: significant reduction
LDH leakage from platelets [12]: did not increase LDH leakage
Ex vivo effect on SIPA after oral administration [14]: dose‐dependent inhibitory effects
Effect on shear stress-induced GP IIb/IIIa activation [16]: significantly blocked
inhibition at 25 µM ([17]; Homo sapiens, Platelet, read-out: In vitro SIPA inhibition (%)): 84 ± 16%
Effect on SIPA in human PRP ([17]; concentration-dependent, 30 min incubation, n = 8): significantly inhibited
Selectivity for SIPA over thrombin, collagen, ADP ([17]; ratio of IC50 values): over 150 fold
Effect on SIPA in washed human platelets [18]: suppressed

Tail bleeding time (bleeding risk) ([4]; 8 mg·kg^−1): clearly increased
Structure (SMILES): COC(=O)[C@H](c1ccccc1Cl)N1CCc2sccc2C1 [clopidogrel, reference compound]
